Source: article PMC8542630 (Cell chemical biology, 2021)

Key:
Sc-DynGST = Sc-DynGST (Saccharomyces cerevisiae, UniProt P36022); test: Single-molecule motility assay; type: biochemical, S. cerevisiae
[1] = target: GFP-Sc-Dyn AAA1 E/Q (E1849Q) (Saccharomyces cerevisiae, UniProt P36022, E1849Q); test: Microscale thermophoresis; type: binding, S. cerevisiae
GFP-Sc-Dyn [2] = target: T1, GFP-Sc-Dyn (Saccharomyces cerevisiae, UniProt P36022); test: Microtubule gliding assay; type: biochemical, S. cerevisiae; conditions: 25 μM compound
T1 sequence (P36022 1219-4092): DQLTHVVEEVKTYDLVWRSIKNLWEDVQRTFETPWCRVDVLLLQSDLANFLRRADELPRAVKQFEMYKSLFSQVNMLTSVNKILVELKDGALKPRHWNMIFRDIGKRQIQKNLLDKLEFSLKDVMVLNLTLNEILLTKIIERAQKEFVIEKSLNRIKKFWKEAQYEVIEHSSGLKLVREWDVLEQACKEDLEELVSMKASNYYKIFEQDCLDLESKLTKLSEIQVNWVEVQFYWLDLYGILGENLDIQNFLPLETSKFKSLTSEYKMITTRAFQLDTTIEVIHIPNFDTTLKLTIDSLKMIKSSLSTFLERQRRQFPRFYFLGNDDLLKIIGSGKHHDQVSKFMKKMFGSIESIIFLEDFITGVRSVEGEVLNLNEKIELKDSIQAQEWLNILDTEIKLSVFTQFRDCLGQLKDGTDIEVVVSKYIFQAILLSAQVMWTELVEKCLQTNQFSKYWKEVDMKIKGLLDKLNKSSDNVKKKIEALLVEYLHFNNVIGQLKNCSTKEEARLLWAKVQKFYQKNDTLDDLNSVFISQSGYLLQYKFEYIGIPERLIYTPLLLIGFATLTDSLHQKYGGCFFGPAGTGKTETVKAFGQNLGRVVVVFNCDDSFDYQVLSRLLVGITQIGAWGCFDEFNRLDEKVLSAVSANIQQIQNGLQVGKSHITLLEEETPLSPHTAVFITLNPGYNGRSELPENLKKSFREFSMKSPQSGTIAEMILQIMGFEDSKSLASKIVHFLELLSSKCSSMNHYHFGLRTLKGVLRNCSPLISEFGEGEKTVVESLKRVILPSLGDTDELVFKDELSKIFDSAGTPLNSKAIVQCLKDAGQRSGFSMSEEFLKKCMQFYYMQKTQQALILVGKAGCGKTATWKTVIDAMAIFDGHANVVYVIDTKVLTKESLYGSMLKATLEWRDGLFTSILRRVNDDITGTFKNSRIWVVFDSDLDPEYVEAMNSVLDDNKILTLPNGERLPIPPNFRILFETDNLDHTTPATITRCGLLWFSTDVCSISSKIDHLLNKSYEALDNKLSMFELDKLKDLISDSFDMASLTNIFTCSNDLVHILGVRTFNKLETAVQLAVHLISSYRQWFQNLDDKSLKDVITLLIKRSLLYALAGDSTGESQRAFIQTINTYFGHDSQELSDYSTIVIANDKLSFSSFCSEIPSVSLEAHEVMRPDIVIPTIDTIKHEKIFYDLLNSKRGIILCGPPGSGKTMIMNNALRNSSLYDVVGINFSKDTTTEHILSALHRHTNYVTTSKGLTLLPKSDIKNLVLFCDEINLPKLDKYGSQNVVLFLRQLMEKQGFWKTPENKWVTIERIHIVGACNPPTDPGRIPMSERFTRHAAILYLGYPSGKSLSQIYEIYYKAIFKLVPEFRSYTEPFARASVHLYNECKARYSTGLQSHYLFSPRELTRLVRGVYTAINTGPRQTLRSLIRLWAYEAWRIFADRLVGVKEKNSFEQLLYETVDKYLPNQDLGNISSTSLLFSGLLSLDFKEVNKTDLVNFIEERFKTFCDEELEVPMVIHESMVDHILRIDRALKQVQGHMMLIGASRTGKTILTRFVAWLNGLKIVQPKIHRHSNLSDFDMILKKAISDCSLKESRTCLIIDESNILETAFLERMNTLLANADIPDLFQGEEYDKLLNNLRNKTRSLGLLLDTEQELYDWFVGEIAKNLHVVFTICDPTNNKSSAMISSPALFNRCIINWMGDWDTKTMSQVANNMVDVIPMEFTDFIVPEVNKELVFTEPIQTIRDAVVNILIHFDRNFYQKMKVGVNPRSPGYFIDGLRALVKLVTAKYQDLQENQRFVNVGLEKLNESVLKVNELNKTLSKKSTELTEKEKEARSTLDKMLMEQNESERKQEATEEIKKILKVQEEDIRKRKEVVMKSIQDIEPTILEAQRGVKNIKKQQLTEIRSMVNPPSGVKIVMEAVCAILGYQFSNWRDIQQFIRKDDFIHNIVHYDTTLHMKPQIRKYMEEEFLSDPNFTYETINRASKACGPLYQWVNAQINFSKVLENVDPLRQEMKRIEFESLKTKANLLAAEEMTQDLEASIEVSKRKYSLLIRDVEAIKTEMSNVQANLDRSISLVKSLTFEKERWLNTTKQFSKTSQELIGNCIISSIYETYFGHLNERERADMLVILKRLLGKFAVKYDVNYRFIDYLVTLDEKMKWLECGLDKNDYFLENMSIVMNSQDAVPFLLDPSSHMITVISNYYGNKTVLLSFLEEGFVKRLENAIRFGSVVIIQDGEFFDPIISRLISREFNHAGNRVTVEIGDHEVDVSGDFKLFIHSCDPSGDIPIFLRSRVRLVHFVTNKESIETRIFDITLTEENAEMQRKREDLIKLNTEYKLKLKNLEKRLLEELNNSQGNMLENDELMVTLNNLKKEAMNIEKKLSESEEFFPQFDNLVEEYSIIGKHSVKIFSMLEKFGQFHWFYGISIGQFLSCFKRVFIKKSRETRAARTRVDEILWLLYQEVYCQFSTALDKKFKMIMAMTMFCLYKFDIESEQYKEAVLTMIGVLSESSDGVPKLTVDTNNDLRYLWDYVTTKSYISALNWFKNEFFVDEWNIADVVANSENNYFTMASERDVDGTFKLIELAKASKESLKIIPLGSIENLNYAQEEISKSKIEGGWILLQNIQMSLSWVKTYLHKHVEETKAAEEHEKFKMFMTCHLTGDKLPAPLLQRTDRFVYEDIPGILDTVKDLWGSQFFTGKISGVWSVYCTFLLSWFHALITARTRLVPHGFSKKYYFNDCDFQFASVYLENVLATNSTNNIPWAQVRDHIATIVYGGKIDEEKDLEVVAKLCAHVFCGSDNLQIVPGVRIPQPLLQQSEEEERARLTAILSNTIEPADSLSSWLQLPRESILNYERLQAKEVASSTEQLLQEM

Dm-spastin = Dm-spastin (Drosophila melanogaster, UniProt Q8I0P1, DEL311-372); test: NADH-coupled steady-state ATPase assay, Dm-spastin; type: biochemical, D. melanogaster
Hs-FIGL1 = target: T2, Hs-FIGL1 (Homo sapiens, UniProt Q6PIW4); test: NADH-coupled steady-state ATPase assay, Hs-FIGL1; type: biochemical, H. sapiens
T2 sequence (Q6PIW4 288-674): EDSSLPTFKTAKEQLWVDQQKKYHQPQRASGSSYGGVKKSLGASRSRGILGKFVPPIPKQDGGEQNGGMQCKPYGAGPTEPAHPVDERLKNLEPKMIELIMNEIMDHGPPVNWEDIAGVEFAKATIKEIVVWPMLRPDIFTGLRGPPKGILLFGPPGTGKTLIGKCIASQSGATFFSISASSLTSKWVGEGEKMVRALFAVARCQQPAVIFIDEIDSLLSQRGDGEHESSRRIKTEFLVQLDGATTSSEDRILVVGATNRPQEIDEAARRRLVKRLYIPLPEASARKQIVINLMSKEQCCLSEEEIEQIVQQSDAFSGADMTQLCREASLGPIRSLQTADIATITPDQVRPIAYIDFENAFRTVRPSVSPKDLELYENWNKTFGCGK
Outline: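 Recombinant Hs-FIGL1 (50 nM; E. coli-expressed) in 25 mM Na-MES pH 6.5, 70 mM KOAc, 20 mM (NH4)2SO4, 5 mM Mg(OAc)2, 1 mM TCEP, 0.01% Triton X-100, with NADH/PEP/pyruvate kinase/lactate dehydrogenase coupling system. Protein preincubated 10 min at RT with test compound, then MgATP added. NADH fluorescence (ex 340, em 440 nm) slope converted to ATPase rate with an ADP standard curve.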

[3] = target: GFP-Sc-Dyn AAA3 E/Q (E2488Q); test: NADH-coupled steady-state ATPase assay, GFP-Sc-Dyn AAA3 E/Q mutant; type: biochemical, S. cerevisiae; conditions: 1 mM MgATP, n=3
[4] = target: T3, GFP-Sc-Dyn AAA3 E/Q (E2488Q) (Saccharomyces cerevisiae, UniProt P36022, E2488Q); test: as above; type: biochemical, S. cerevisiae
T3 sequence (P36022 1219-4092 E2488Q): as the sequence (P36022 1219-4092) above, with E1270Q counted along it

Hs-dynein 1 = Hs-dynein 1 (Homo sapiens, UniProt Q14204); test: Radioactive ATPase assay, basal ATPase activity of Hs-dynein 1; type: biochemical
Outline: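 Hs-dynein 1 motor construct (N-terminal His6, aa 1320–4646) at 30 nM, without microtubules. Radioactive ATPase reaction ran for 45 min with test compound. Percent inhibition was obtained by normalising the ATPase rate with compound to DMSO control.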

[5] = target: GFP-Sc-Dyn AAA4 E/Q (E2819Q) (Saccharomyces cerevisiae, UniProt P36022, E2819Q); test: Microscale thermophoresis; type: binding, S. cerevisiae
GFP-Sc-Dyn AAA4 E/Q (E2819Q), sequence (P36022 1219-4092 E2819Q): as the sequence (P36022 1219-4092) above, with E1601Q counted along it

[6] = target: T3, GFP-Sc-Dyn AAA3 E/Q (E2488Q); test: Microscale thermophoresis; type: binding, S. cerevisiae
Mm-VCP/p97 = Mm-VCP/p97 (Mus musculus, UniProt Q01853); test: NADH-coupled steady-state ATPase assay, Mm-VCP/p97; type: biochemical, M. musculus
Mm-VCP/p97, sequence (Q01853 whole entry): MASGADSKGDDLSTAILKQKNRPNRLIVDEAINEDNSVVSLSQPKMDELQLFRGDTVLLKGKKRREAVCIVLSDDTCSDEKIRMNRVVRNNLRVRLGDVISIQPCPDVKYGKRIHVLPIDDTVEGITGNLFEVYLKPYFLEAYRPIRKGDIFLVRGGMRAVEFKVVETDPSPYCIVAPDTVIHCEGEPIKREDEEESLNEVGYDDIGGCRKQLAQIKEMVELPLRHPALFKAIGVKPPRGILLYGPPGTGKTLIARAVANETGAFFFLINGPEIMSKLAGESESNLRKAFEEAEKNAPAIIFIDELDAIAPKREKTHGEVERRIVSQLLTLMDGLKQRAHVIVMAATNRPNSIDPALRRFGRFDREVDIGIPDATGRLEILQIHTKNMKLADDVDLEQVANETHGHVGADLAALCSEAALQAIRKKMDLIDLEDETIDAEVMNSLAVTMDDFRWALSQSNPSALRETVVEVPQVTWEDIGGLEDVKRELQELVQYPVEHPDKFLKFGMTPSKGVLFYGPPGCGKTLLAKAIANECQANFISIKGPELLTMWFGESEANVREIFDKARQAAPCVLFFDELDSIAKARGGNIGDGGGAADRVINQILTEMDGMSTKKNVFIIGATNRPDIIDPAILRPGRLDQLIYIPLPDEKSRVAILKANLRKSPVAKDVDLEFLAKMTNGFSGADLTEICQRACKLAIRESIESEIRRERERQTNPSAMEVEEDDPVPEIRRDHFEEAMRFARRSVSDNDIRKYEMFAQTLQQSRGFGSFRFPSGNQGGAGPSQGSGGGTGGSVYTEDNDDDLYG

GFP-Sc-Dyn [7] = target: T1, GFP-Sc-Dyn; test: NADH-coupled steady-state ATPase assay, GFP-Sc-Dyn basal ATPase; type: biochemical, S. cerevisiae
Xl-katanin = Xl-katanin (Xenopus laevis, UniProt Q9PUL2); test: NADH-coupled steady-state ATPase assay, Xl-katanin; type: biochemical, X. laevis
Xl-katanin, sequence (Q9PUL2 whole entry): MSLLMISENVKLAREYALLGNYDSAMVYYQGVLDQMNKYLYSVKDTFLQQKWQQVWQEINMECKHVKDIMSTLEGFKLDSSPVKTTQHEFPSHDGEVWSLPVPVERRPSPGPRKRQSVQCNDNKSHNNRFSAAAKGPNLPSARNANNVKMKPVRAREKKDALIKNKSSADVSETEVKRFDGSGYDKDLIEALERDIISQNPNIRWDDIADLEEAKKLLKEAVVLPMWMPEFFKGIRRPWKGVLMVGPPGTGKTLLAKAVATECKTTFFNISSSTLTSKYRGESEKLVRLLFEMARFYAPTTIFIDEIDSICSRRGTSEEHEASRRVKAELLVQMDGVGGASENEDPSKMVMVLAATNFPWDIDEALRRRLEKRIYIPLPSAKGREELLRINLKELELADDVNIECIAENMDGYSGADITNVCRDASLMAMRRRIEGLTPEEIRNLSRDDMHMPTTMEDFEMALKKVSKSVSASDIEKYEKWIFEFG
Outline: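 Recombinant Xl-katanin (50 nM; E. coli, MBP-trap, MonoQ and gel filtration) in 25 mM K-HEPES pH 7.5, 70 mM KCl, 20 mM (NH4)2SO4, 5 mM MgCl2, 2.5 mM DTT, 0.01% Triton X-100 plus NADH-coupled regeneration mix. After 10 min RT preincubation with test compound, MgATP started the reaction. The fluorescence decrease rate (340/440 nm) was converted to ATPase rate using an ADP standard curve.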

[8] = single-molecule, 0-50 μM compound
[9] = 1% DMSO, 1 mM Mg-ATP, mean ± SD

Sc-DynGST, sequence (P36022 1219-4092 limits assumed): as the sequence (P36022 1219-4092) above
GFP-Sc-Dyn AAA1 E/Q (E1849Q), sequence (P36022 1219-4092 E1849Q): as the sequence (P36022 1219-4092) above, with E631Q counted along it

## N#Cc1c(C2(c3ccc(Cl)cc3)CC2)nn2c(=O)c(Oc3cccc(Br)c3)c[nH]c12 [compound 20, 6-(3-bromophenoxy)-2-[1-(4-chlorophenyl)cyclopropyl]-7-oxo-4H-pyrazolo[1,5-a]pyrimidine-3-carbonitrile]
Sc-DynGST
  EC50: 12.7 ± 2.5 µM
Sc-DynGST; single-molecule
  Pausing during processive runs (in words): no significant pausing
Sc-DynGST; [8]
  Effect on dynein processivity (run length) (in words): little to no effect
  Effect on dynein velocity (in words): little to no effect
[1]
  EC50: 73 ± 114 µM
[1]; mean ± 95% CI, n=4
  Hill slope, binding to AAA1 E/Q mutant (MST): 1.3 ± 0.9
GFP-Sc-Dyn [2]
  Time until most microtubules become immotile: ≤ 30 min
GFP-Sc-Dyn [2]; [9]
  Microtubule gliding velocity, 30 minutes after treatment: 3 ± 5
  Microtubule gliding velocity, immediately after treatment: 35 ± 19
Dm-spastin; 20 μM, 1 mM MgATP
  Reduction of ATPase activity, Dm-spastin: < 25%
Dm-spastin; compound 20 μM, mean ± SD, n=3
  Percent steady-state ATPase activity, Dm-spastin: 88 ± 4.4%
Hs-FIGL1; compound 20 μM, mean ± SD, n=3
  Percent steady-state ATPase activity, Hs-FIGL: 15 ± 11%
Hs-FIGL1; read-out: Inhibition of ATPase activity, Hs-FIGL1
  inhibition at 20 µM: ~85%
[3]
  IC50 fold lower than that of GFP-Sc-Dyn, AAA3 E/Q mutant: ~ 2 fold
[4]
  IC50: 8.2 ± 1.4 µM
Hs-dynein 1
  IC50: 12 ± 9.3 µM
Hs-dynein 1; compounds tested at 20 μM, 1 mM MgATP, no microtubules, n=2
  Inhibition of Hs-dynein 1 basal ATPase activity (in words): most active
[5]
  EC50: > 200 µM
[6]
  EC50: 87 ± 104 µM
[6]; mean ± 95% CI, n=4
  Hill slope, binding to AAA3 E/Q mutant (MST): 0.8 ± 0.3
Mm-VCP/p97; 20 μM, 1 mM MgATP
  Reduction of ATPase activity, Mm-VCP: < 25%
Mm-VCP/p97; compound 20 μM, mean ± SD, n=3
  Percent steady-state ATPase activity, Mm-p97: 99 ± 7.9%
GFP-Sc-Dyn [7]
  IC50: 14 ± 1 µM
Xl-katanin; 20 μM, 1 mM MgATP
  Reduction of ATPase activity, Xl-katanin: < 25%
Xl-katanin; compound 20 μM, mean ± SD, n=3
  Percent steady-state ATPase activity, Xl-katanin: 76 ± 9.0%
